Screening results as filed in PubChem BioAssay.
sPLA2-III inh = Inhibits HGIII-sPLA2 liposome hydrolysis, primary screen; 370,000 tested, 0.56% active; inhibition, % at 12.2 µM; QFRET BODIPY PC-A2 liposome hydrolysis, fluorescence;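 active = inhibition above mean plus 3 SD of compounds lying within the high and low control bounds, cut at about 19% in these data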;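 note: 0% = median of test compound wells and 100% = no enzyme DMSO wells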
ARFGAP1 inh = inhibits rat ARF GTPase activating protein 1 | Q62848 | Arfgap1-stimulated ARF1 GTP hydrolysis, GDP FP detection | inhibition, % at 16.5 µM | 360,000 tested, 0.26% active | AID 651572;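 active = inhibition above a per-plate limit, mean inhibition of low control wells plus 3 SD, cut at about 25% in these data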;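 note: 0% = DMSO wells with enzyme and 100% = wells lacking Arfgap1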
Target sequence (Q62848 1-136 limits assumed): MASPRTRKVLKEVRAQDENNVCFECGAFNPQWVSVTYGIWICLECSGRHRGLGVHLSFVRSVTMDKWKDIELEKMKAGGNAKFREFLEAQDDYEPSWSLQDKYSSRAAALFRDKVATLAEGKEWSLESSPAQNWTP
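System: truncated rat Arfgap1 GAP domain / Benchmarks: high control wells lacking Arfgap1, low control full reaction with DMSO / Times: compound-enzyme preincubation 20 min, reaction 120 min, detection 60 min, 25 °C / Repeats: one replicate per compound / Also added: human ARF1(Δ1-17)-GTP substrate / Measured by: Tracer-displacement fluorescence polarization with EDTA stop, 620/688 nm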
ASAP1 inh = ASAP1 ArfGAP inhibition | 360,000 tested, 0.19% active | ASAP1-stimulated ARF1 GTP hydrolysis, GDP FP detection | inhibition, % at 16.5 µM; in the data active = inhibition above about 25%;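 note: 0% = vehicle with enzyme and substrate and 100% = no enzyme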
Calb FLC = affects C. albicans growth with fluconazole; C. albicans CaCi-2 + fluconazole, Alamar Blue growth, 48 h; growth inhibition, % (concentration not given with the values); 300,000 tested, 0.57% active;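 active = growth inhibition above about 58% in most replicates, limit read from the data, passing the limit was not always enough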;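 note: all wells also contain fluconazole at 8 µg/ml as a sub-toxic cotreatment; 0% = median of DMSO wells and 100% = median of geldanamycin control wells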
SKKanGAS inh = blocks kanamycin growth of S. pyogenes SKKanGAS strain. BacTiter-Glo, 6 h. inhibition, % at 7.5 µM. 300,000 tested, 1.3% active. AID 1662;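 active = mean replicate score, as percent of positive control median, at least 50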;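 note: strain carries kanamycin resistance gene driven by streptokinase promoter and grows in 40 µg/ml kanamycin; loss of luminescence reflects streptokinase promoter inhibition or plain growth inhibition; 0% = median of DMSO wells and 100% = positive control at its reference dose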
ARFGAP1 confirm = confirmation of rat ARFGAP1 inhibitors; shares compounds with ARFGAP1 inh; ARFGAP1-stimulated ARF1 GTP hydrolysis, GDP tracer FP; inhibition, % at 16.5 µM; 890 tested, 30% active; AID 651608;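 active = average inhibition over triplicates above the hit cutoff set in the earlier primary screen, cut at about 25% in these data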;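 note: 0% = Arfgap1 plus ARF1-GTP with DMSO and 100% = wells lacking Arfgap1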
Target sequence (Q62848 whole entry, looked up): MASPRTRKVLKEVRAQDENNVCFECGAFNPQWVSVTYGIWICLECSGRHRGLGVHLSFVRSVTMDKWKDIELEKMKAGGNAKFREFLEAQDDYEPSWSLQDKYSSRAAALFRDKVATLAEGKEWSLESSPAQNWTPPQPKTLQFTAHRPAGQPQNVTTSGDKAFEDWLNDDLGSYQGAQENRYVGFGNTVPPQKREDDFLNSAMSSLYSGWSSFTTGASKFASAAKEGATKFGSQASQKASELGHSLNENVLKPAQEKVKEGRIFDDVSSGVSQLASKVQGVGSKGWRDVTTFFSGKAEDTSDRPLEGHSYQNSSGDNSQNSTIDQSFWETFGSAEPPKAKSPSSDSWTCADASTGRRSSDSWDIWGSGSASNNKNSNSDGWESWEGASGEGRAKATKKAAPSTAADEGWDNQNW
Numbers without * were called inactive. This is a sample that favours compounds with a hit; in the whole collection about 2.3% have one here.

Results for COCCCNC(=O)C[C@H]1C[C@@]2(C(=O)OC)C(=C[C@H](COCc3ccccc3)O[C@@H]2C)N(Cc2ccco2)C1=O ?
sPLA2-III inh: 2

How did CCCCOCC1CN(Cc2ccccc2OC)S(=O)(=O)c2cc(Cl)ccc2O1 (stereo unspecified) do in these assays?
sPLA2-III inh: 3; ARFGAP1 inh: 5; ASAP1 inh: -9

How did C#CCN(C[C@H]1[C@H](OC(=O)NCCCCCC)[C@H](OC(=O)NCCCCCC)CN(C(=O)OC(C)C)N1C(=O)OC(C)C)S(=O)(=O)c1ccc(C)cc1 do in these assays?
sPLA2-III inh: -6; ARFGAP1 inh: 5; ASAP1 inh: -2

How did COc1cccc(/C=N/NC(=O)c2ccc(-c3ccccc3)cc2)c1O do in these assays?
sPLA2-III inh: 12; ARFGAP1 inh: 37*; ASAP1 inh: -3; Calb FLC: -6; SKKanGAS inh: 22; ARFGAP1 confirm: 30*

Results for CS(=O)(=O)N1CCN(C(=O)COc2ccc3ccccc3c2)CC1 ?
sPLA2-III inh: 7; ARFGAP1 inh: 2; ASAP1 inh: 2; Calb FLC: -3; SKKanGAS inh: -1

What do the screens show for `Cc1cc(C)c2nc(C)cc(N/N=C/c3ccc(O)cc3)c2c1`?
sPLA2-III inh: -21; ARFGAP1 inh: 26*; ASAP1 inh: 12; Calb FLC: -15; SKKanGAS inh: 5; ARFGAP1 confirm: 40*

How did CCCN(CCC)CCCNC(=O)c1cc2c(-c3ccc(OC)c(OC)c3)nn(C)c2s1 do in these assays?
sPLA2-III inh: 6; ARFGAP1 inh: 47*; ASAP1 inh: 23; Calb FLC: -8; SKKanGAS inh: 1; ARFGAP1 confirm: 85*

What do the screens show for `CC(=O)Nc1cc(-c2cccc(NS(C)(=O)=O)c2)cn2c(-c3ccc(F)c(Cl)c3)cnc12`?
sPLA2-III inh: -15; ARFGAP1 inh: 3; ASAP1 inh: -11

Results for Cc1ccc(OCC(=O)Oc2cccc(C)c2)cc1 ?
sPLA2-III inh: -1; ARFGAP1 inh: 26*; ASAP1 inh: 8; Calb FLC: -9; SKKanGAS inh: -10; ARFGAP1 confirm: -5

What do the screens show for `CC(C)C[C@H](NC(=O)c1nc[nH]c1C(=O)NC1CCN(C(=O)OC(C)(C)C)CC1)C(=O)OC(C)(C)C`?
sPLA2-III inh: -7; ARFGAP1 inh: 15; ASAP1 inh: -18; Calb FLC: 9; SKKanGAS inh: 11

How did Cc1ccsc1C(=O)OCC(=O)N1CCOCC1 do in these assays?
sPLA2-III inh: -4; ARFGAP1 inh: 35*; ASAP1 inh: -16; Calb FLC: -5; SKKanGAS inh: 8; ARFGAP1 confirm: -5

What do the screens show for `CCC1Nc2ncnc(N3CCCCC3)c2N(Cc2ccc(Cl)cc2)C1=O` (stereo unspecified)?
sPLA2-III inh: -5; ARFGAP1 inh: 29*; ASAP1 inh: -6; ARFGAP1 confirm: 1

Results for CCCCCCCCN1C(=O)[C@H](CC(=O)NCc2ccccc2)C[C@@]2(C(=O)OCC)CCC=C12 ?
sPLA2-III inh: -15; ARFGAP1 inh: 28*; ASAP1 inh: 7; ARFGAP1 confirm: 4

Results for CCC(=O)Nc1ccc(OC)cc1OC ?
sPLA2-III inh: 7; ARFGAP1 inh: 10; ASAP1 inh: -3; Calb FLC: -16; SKKanGAS inh: 4

Results for COc1ccc([N+](=O)[O-])cc1CN1CCN(c2ncc(Cc3ccccc3)cn2)CC1 ?
sPLA2-III inh: -5; ARFGAP1 inh: 26*; ASAP1 inh: -4; ARFGAP1 confirm: -2

How did CCCOC(=O)c1ccc(Oc2cn[nH]c2-c2ccc(OC)cc2O)cc1 do in these assays?
sPLA2-III inh: -79; ARFGAP1 inh: 30*; ASAP1 inh: 12; Calb FLC: 20; SKKanGAS inh: 59*; ARFGAP1 confirm: 21

How did COc1ccc(-n2c(SCC(=O)NN=Cc3c(O)ccc4ccccc34)nnc2-c2ccc(C(C)(C)C)cc2)cc1 do in these assays?
sPLA2-III inh: 7

What do the screens show for `CC(=O)Nc1cccc(-c2csc(Nc3ncccn3)n2)c1`?
sPLA2-III inh: -5; ARFGAP1 inh: -4; ASAP1 inh: 0; Calb FLC: -6; SKKanGAS inh: 6

How did CCc1nc2c(OCCc3cccc(OC)c3)cccn2c1N(C=O)Cc1ccc(OC)cc1 do in these assays?
sPLA2-III inh: -10; ARFGAP1 inh: 15; ASAP1 inh: 9

How did O=C(O)/C=C/c1ccc(S(=O)(=O)Nc2ccc(OCc3ccccc3)cc2)cc1 do in these assays?
sPLA2-III inh: -27; ARFGAP1 inh: 0; ASAP1 inh: -3; Calb FLC: -9; SKKanGAS inh: -6

What do the screens show for `COc1ccc(NC(=O)CN(C)C(=O)c2cn(-c3ccccc3)nc2-c2ccc(Cl)cc2)cc1`?
sPLA2-III inh: -12; ARFGAP1 inh: 27*; ASAP1 inh: 1; Calb FLC: 13; SKKanGAS inh: 22; ARFGAP1 confirm: 9

Results for O=C(CCCN1C(=O)C(=Cc2ccc3c(c2)OCO3)SC1=S)Nc1ccc(C(=O)O)c(O)c1 ?
sPLA2-III inh: -23; ARFGAP1 inh: 12; ASAP1 inh: 14

What do the screens show for `O=c1c2[nH]cnc2n(-c2cccc(F)c2)c(=O)n1Cc1ccccc1`?
sPLA2-III inh: 0; ARFGAP1 inh: 25*; ASAP1 inh: 1; Calb FLC: 0; SKKanGAS inh: -2; ARFGAP1 confirm: 3

Results for C[C@H](CO)N1C[C@H](C)[C@@H](CN(C)C(=O)C2CC2)OCc2cn(nn2)CCCC1=O ?
sPLA2-III inh: 7; ARFGAP1 inh: 13; ASAP1 inh: 4

What do the screens show for `COc1ncc(-c2cc(C(C)=O)c3n(c2=O)CCC3)c(OC)n1`?
sPLA2-III inh: -4

What do the screens show for `COc1ccc(NS(=O)(=O)c2ccc3nc(COc4ccc5ccccc5c4)[nH]c3c2)cc1`?
sPLA2-III inh: -48; ARFGAP1 inh: 11; ASAP1 inh: 20; Calb FLC: 6; SKKanGAS inh: 27

What do the screens show for `CCOc1cc(/C=N/n2c(C)nnc2C)ccc1O`?
sPLA2-III inh: -2; ARFGAP1 inh: 28*; ASAP1 inh: 5; Calb FLC: 5; SKKanGAS inh: -9; ARFGAP1 confirm: 7

What do the screens show for `C=CCN(CC=C)C(=S)Nc1ccc2nsnc2c1`?
sPLA2-III inh: 9; ARFGAP1 inh: 32*; ASAP1 inh: 22; Calb FLC: 9; SKKanGAS inh: -8; ARFGAP1 confirm: 3

What do the screens show for `O=c1c2cc(Br)ccc2[nH]c(=S)n1Cc1cccnc1`?
sPLA2-III inh: 7; ARFGAP1 inh: 2; ASAP1 inh: 14; Calb FLC: -1; SKKanGAS inh: 1

How did COC(=O)N/N=C/c1ccc(OS(=O)(=O)c2ccc(C)cc2)c(OC)c1 do in these assays?
sPLA2-III inh: -1; ARFGAP1 inh: 37*; ASAP1 inh: 5; Calb FLC: 8; SKKanGAS inh: -4; ARFGAP1 confirm: -4

Results for NC1=NC(=O)/C(=C/c2cccc(-c3ccc(S(N)(=O)=O)cc3)c2)S1 ?
sPLA2-III inh: 0; ARFGAP1 inh: 28*; ASAP1 inh: -3; Calb FLC: -7; SKKanGAS inh: 3; ARFGAP1 confirm: 5

What do the screens show for `C[C@H]1[C@@H](OC(=O)NCc2cccc(Cl)c2)CC[C@@]23CCCN2C(=O)CCC[C@@H]13`?
sPLA2-III inh: 5
